Experimental data as given in the EternaBench riboswitch data.

Tested on: MS2 coat protein
Assay: apparent Kd, MS2 coat protein; higher = weaker binding; RNA-MaP array; tryptophan 2.4 mM where present
Method in brief: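 The apparent Kd is reported as the median of filtered per-cluster binding-curve fits. To get these curves, designs transcribed by stalled E. coli RNA polymerase on Illumina sequencing-chip clusters were titrated with SNAP-549-labelled MS2 coat protein from 0.7 or 1.5 nM, doubling to 3 µM. Titrations were run without and then with constant ligand in 100 mM Tris-HCl pH 7.5, 80 mM KCl, 4 mM MgCl2, BSA, DTT, yeast tRNA and Tween-20, and green signal was normalised to red-channel RNA signal and control-cluster median Fmax.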

[1] = designed as: ON switch for tryptophan, no ligand
[2] = ligand present: tryptophan, designed as: ON switch for tryptophan
[3] = designed as: OFF switch for tryptophan, no ligand
[4] = ligand present: tryptophan, designed as: OFF switch for tryptophan

Row | Sequence | apparent Kd [1] [µM] | apparent Kd [2] [µM] | apparent Kd [3] [µM] | apparent Kd [4] [µM]
1 | AAAACAUGAGGAUCACCCAUGUACAUGGGUCGAGGACCGGUACGGCCGCCACUCGCCGCCCGCCCGCCCGCCACCUCUCCCGCCC | 0.0699 | 0.0662 |  | 
2 | AACACAUGAGGAUCACCCAUGUCCAUGUACCGAGGACCGGUACGGCCGCCACUCGACAUGAGGAUCACCCAUGUUCCAUGUUGUC | 0.108 | 0.149 |  | 
3 | AACGUCUUGUCGGCCGCCACUGUAUGGUGCGUGACAUGAAACAUGAGGAUCACCCAUGUAGCAUGCAGGACCGGGACAGUGCCAA |  |  | 0.00984 | 0.0178
4 | AAGACAUGAGGAUCACCCAUGUCGUCUACACGAGGACCGGUACGGCCGCCACUCGUUUGCCAAUGAGCGCAUGCGGCCUGGGUAU |  |  | 0.0133 | 0.0241
5 | AAUCAUGAAAACAUGACAUGAGGAUCACUCCGAGGACCGGUACGGCCGCCACUCGCGAGGAGGCACAUGAGGAUCACCCAUGUUA | 0.0689 | 0.0827 |  | 
6 | AAUGAGUGGUGGUCAAACAUGGGUGAUCAACGAGGACCGGUACGGCCGCCACUCGAUAACAUGAGGAUCACCCAUGUAAUAAUAA |  |  | 0.234 | 0.202
7 | AAUGUAUGGCACAUGAGGAUCACCCAUGUGCGAGGACCGGUACGGCCGCCACUCGGUCCUGGGAUCUUAAUACUAUACAUUAAUG |  |  | 0.0109 | 0.0282
8 | ACAUGAGGAUCACCCAUGUCAUGAGGUUCACGAGGACCGGUACGGCCGCCACUCGACAUGAGGGUCACCCGUGAACGGAACACCC | 0.0148 | 0.02 |  | 
9 | ACAUGAGGAUCACCCAUGUUAAACAGGGUGCGAGGACCGGUACGGCCGCCACUCGGACAUUAUUACGAGUGAAUGGCAACGAUGU |  |  | 0.0158 | 0.0154
10 | ACAUUAGCCACGGCCGCCACUGCUUUAUGAUUAUAAGGAUUAAUGAACAUGAGGAUCACCCAUGUCAGGACCGGGUGCCUACCAU | 0.0298 | 0.0297 |  | 
11 | ACGUUUUAGUCGGCCGCCACUGAUCUCAUGUUCAACAUGAGGAUCACCCAUGUACCUUUUUUUAUCAGGACCGGGACGUAAUAGA | 0.329 | 0.0623 |  | 
12 | ACUACAAAGUAGUAUAUACGAAAGUAUAGACGAGGACCGGUACGGCCGCCACUCGGUACCGGAAACACAUGAGGAUCACCCAUGU |  |  | 0.0206 | 0.0176
13 | AGAGCAUUGACGGCCGCCACUCAUGUCACAUGAGGAUCACCCAUGUGAUGGGUGAUAGCCCGGUUGAGGACCGGGUCAAUGCUCA | 0.0188 | 0.0194 |  | 
14 | AGAGCAUUGACGGCCGCCACUCGUGUCACAUGAGGAUCACCCAUGUGACGGGUGAUCGCCCGGUUGAGGACCGGGUCAAUGCUCA | 0.00969 | 0.0114 |  | 
15 | AGAUGAGUCACGGCCGCCACUCUUAUCAGGAUCACCCAUGGUUGACAUGAGGAUCACCCAUGUAUGAGGACCGGGUGAUGAGCAU |  |  | 0.0122 | 0.0156
16 | AGCCACUCGAGUGAUCCUCACGAGUGGCAACGAGGACCGGUACGGCCGCCACUCGAAUAAACAUGAGGAUCACCCAUGUAAUAAU | 0.0705 | 0.0491 |  | 
17 | AGCCACUCGAGUGAUCCUCACGAGUGGCUACGAGGACCGGUACGGCCGCCACUCGAAUUAACAUGAGGAUCACCCAUGUAAUCAC | 0.0655 | 0.0502 |  | 
18 | AGUACAUGAGGAUCACCCAUGUAUCGGUACCGAGGACCGGUACGGCCGCCACUCGCAGGACAUGAGGAUCACCCAUGUGCCGCCG | 0.0189 | 0.0238 |  | 
19 | AUAAAUAAUAAAUAAAAUAAAGUGGGUGAACGAGGACCGGUACGGCCGCCACUCGGACAUGAGGAUCACCCAUGUCCAUGUGAAA |  |  | 0.0172 | 0.0512
20 | AUAACGAGUGGUGGAAUACAUGGGUGAUAACGAGGACCGGUACGGCCGCCACUCGAUAACAUGAGGAUCACCCAUGUAAUAAUAA |  |  | 0.161 | 0.0311
21 | AUAUAUACAUGAGGAUCACCCAUGUUAUUUCGAGGACCGGUACGGCCGCCACUCGAUAGAGUAGAAGUAAAUUUUAAUUCAUGUA | 0.0143 | 0.0141 |  | 
22 | AUAUAUACAUGAGGAUCACCCAUGUUAUUUCGAGGACCGGUACGGCCGCCACUCGAUAGAGUAGAAGUAACAUUUGUUAGAUGUA | 0.0197 | 0.0139 |  | 
23 | AUGCAGAACACGGCCGCCACUCCAUGUAUACAUGAGGAUCACCCAUGUAAUUUGUAUUUUUUAUAGAGGACCGGGUGAAAUGCAA | 0.0335 | 0.0182 |  | 
24 | AUUAAGGAUAUAUAGAAGGCGGAGAAGAGACGAGGACCGGUACGGCCGCCACUCGUGUUAGUUAACAUGAGGAUCACCCAUGUAA | 0.0806 | 0.0187 |  | 
25 | AUUCAUGGAAACAUGACAUAGGGAUCUAGCCGAGGACCGGUACGGCCGCCACUCGCUUGGAGGCACAUGAGGAUCACCCAUGUUA | 0.145 | 0.0487 |  | 
26 | CAAAGUUCGUCUCUGGUCCUCUAAUCGGCUCGAGGACCGGUACGGCCGCCACUCGCCCGACAUGAGGAUCACCCAUGUCUGUAAA |  |  | 0.0132 | 0.0109
